Test results as given in ChEMBL document CHEMBL5365503, “Design and Synthesis of 1,3,5-Triazines or Pyrimidines Containing Dithiocarbamate Moiety as PI3Kα Selective Inhibitors” (ACS Med Chem Lett, 2023).
Each block holds one molecule with its values, some of them ahead of it.

Key:
[1] = target: Phosphatidylinositol 4,5-bisphosphate 3-kinase catalytic subunit alpha isoform (Homo sapiens, UniProt P42336); assay: Inhibition of N-terminal GST-fused full-length human PI3Kalpha (1 to 1068 residues) expressed in baculovirus expression system using PIP2 as substrate incubated for 1 hr in presence of ATP by ADP-Glo assay
Sequence of Phosphatidylinositol 4,5-bisphosphate 3-kinase catalytic subunit alpha isoform (P42336 whole entry, the tested form may be a part, canonical isoform): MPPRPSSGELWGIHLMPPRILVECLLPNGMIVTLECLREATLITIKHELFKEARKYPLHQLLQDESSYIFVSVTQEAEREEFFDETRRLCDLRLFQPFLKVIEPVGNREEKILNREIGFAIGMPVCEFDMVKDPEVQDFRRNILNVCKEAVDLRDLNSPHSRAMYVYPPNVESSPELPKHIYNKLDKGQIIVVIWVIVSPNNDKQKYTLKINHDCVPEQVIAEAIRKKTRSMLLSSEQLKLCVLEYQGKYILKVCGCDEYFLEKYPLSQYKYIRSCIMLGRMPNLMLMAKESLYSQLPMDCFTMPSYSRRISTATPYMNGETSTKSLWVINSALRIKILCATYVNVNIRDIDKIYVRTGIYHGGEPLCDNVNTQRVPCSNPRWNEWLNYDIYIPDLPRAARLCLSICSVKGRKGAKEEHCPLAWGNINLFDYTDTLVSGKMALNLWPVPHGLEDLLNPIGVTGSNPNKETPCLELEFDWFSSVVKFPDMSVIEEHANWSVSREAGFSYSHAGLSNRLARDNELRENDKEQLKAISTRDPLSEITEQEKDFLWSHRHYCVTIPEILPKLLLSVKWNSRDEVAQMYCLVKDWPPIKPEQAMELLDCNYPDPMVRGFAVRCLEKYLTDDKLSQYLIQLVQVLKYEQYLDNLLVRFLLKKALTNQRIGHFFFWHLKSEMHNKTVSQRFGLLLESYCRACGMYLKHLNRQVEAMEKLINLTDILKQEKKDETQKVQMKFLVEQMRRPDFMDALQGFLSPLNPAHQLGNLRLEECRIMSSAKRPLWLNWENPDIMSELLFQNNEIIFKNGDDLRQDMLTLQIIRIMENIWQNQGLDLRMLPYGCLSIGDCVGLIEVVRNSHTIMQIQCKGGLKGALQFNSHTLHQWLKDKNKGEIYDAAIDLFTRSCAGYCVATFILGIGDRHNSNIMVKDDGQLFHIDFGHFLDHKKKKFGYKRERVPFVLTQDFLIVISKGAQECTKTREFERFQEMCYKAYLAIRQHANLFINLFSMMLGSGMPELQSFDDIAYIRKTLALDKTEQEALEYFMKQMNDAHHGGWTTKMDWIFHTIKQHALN

[2] = Metabolic stability in rat liver microsomes assessed as compound remaining […] measured upto 60 mins by LC-MS/MS analysis; format: ADME, Microsome; conditions: read-out: Stability
[3] = Toxicity in BALB/c mouse xenografted with human U-87 MG cells assessed as body weight loss at 40 mg/kg/day, ip for 16 days; format: organism-based; conditions: in vivo, 384 h, time 16 day
In short: (§1)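 U87-MG xenograft mice treated once tumours averaged ~100 mm³. Dosing was 40 mg/kg/day intraperitoneally, once daily for 16 days. Tumour volume and body weight of each mouse were recorded on days 1, 4, 8, 11, 15 and 17.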

[4] = Toxicity in BALB/c mouse xenografted with human U-87 MG cells assessed as drug tolerance at 40 mg/kg/day, ip for 16 days; format: organism-based; conditions: in vivo, 384 h, time 16 day; in short: as §1
[5] = target: T1, Phosphatidylinositol 4,5-bisphosphate 3-kinase catalytic subunit delta isoform (Homo sapiens, UniProt O00329); assay: Inhibition of N-terminal 6xHis-tagged recombinant full-length human PI3Kdelta expressed in baculovirus infected Sf21 insect cells by ADP-Glo assay
T1 sequence (O00329 whole entry): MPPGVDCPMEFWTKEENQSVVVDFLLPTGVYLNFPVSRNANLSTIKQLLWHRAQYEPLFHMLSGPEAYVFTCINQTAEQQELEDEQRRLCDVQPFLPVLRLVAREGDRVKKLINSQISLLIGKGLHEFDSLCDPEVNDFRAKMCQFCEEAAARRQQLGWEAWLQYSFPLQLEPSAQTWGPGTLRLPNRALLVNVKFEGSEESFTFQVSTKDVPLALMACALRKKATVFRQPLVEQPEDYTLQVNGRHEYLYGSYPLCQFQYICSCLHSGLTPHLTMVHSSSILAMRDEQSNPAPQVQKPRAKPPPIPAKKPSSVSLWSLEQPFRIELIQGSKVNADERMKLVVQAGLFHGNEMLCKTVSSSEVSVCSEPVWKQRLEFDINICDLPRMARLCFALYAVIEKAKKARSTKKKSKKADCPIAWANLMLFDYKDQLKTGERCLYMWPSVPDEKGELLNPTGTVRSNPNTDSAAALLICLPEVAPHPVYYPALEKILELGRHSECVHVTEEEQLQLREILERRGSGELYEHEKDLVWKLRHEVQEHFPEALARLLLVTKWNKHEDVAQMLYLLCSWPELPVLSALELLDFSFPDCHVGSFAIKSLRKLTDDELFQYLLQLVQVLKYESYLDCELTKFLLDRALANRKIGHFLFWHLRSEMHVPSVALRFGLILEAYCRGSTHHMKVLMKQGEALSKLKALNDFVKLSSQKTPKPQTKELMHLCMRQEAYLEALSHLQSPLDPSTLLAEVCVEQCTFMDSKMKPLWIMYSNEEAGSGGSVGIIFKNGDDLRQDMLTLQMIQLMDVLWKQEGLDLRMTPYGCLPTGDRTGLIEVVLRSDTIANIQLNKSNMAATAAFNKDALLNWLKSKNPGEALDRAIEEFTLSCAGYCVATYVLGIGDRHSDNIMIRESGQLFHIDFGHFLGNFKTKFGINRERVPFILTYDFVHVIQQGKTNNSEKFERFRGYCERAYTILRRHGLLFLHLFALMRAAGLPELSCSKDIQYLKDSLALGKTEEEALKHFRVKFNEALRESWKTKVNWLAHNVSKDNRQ

[6] = Metabolic stability in rat liver assessed as intrinsic clearance […] measured upto 60 mins in presence of NADPH by LC-MS/MS analysis; format: ADME; conditions: read-out: CLH
[7] = Toxicity in BALB/c mouse xenografted with human U-87 MG cells assessed as animal mortality at 40 mg/kg/day, ip for 16 days; format: organism-based; conditions: in vivo, 384 h, time 16 day; in short: as §1
[8] = Metabolic stability in rat liver microsomes assessed as intrinsic clearance […] measured upto 60 mins in presence of NADPH by LC-MS/MS analysis; format: ADME, Microsome; conditions: read-out: CLH
[9] = target: Phosphatidylinositol 4,5-bisphosphate 3-kinase catalytic subunit beta isoform (Homo sapiens, UniProt P42338); assay: Inhibition of N-terminal 6xHis-tagged recombinant, full length human PI3Kbeta by ADP-Glo assay
Sequence of Phosphatidylinositol 4,5-bisphosphate 3-kinase catalytic subunit beta isoform (P42338 whole entry, canonical isoform): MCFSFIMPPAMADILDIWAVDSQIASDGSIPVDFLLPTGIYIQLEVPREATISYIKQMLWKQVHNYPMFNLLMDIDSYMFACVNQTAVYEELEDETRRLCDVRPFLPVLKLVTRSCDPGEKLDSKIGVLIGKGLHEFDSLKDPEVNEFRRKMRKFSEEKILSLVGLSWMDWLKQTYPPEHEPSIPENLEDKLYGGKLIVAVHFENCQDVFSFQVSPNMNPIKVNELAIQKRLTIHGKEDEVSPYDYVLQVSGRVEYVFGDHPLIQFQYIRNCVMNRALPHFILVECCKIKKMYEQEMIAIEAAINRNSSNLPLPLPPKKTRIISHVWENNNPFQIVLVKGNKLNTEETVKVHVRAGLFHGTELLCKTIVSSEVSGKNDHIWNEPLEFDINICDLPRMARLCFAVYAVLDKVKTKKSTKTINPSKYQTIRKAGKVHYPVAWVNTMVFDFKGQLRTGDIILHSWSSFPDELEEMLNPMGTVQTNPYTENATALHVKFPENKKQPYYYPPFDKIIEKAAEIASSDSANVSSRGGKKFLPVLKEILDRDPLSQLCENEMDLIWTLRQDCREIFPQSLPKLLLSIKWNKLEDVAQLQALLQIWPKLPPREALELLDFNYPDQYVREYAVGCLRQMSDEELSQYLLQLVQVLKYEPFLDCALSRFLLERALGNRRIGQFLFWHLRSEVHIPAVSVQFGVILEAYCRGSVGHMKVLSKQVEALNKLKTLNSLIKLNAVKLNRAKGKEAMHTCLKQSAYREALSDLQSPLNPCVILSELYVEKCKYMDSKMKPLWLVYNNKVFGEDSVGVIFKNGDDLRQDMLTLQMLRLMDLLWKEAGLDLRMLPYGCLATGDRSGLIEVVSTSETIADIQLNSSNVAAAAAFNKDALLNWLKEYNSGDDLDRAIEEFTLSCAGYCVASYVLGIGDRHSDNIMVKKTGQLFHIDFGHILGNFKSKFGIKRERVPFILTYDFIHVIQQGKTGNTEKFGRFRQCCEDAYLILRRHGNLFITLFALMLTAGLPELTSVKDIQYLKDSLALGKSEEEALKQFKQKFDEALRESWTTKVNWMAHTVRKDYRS

HCT-116 = assay: Antiproliferative activity against human HCT-116 cells assessed as inhibition of cell proliferation incubated for 96 hrs by MTT assay; format: functional, cell-based; conditions: HCT-116, 96 h
[10] = Metabolic stability in rat liver microsomes assessed as half life […] measured upto 60 mins in presence of NADPH by LC-MS/MS analysis; format: ADME, Microsome
[11] = Metabolic stability in rat liver microsomes assessed as compound remaining […] measured upto 60 mins in presence of NADPH by LC-MS/MS analysis; format: ADME, Microsome; conditions: read-out: Stability
[12] = target: Phosphatidylinositol 4,5-bisphosphate 3-kinase catalytic subunit gamma isoform (Homo sapiens, UniProt P48736); assay: Inhibition of human PI3Kgamma expressed in baculovirus infected Sf21 insect cells by ADP-Glo assay
Sequence of Phosphatidylinositol 4,5-bisphosphate 3-kinase catalytic subunit gamma isoform (P48736 whole entry, canonical isoform): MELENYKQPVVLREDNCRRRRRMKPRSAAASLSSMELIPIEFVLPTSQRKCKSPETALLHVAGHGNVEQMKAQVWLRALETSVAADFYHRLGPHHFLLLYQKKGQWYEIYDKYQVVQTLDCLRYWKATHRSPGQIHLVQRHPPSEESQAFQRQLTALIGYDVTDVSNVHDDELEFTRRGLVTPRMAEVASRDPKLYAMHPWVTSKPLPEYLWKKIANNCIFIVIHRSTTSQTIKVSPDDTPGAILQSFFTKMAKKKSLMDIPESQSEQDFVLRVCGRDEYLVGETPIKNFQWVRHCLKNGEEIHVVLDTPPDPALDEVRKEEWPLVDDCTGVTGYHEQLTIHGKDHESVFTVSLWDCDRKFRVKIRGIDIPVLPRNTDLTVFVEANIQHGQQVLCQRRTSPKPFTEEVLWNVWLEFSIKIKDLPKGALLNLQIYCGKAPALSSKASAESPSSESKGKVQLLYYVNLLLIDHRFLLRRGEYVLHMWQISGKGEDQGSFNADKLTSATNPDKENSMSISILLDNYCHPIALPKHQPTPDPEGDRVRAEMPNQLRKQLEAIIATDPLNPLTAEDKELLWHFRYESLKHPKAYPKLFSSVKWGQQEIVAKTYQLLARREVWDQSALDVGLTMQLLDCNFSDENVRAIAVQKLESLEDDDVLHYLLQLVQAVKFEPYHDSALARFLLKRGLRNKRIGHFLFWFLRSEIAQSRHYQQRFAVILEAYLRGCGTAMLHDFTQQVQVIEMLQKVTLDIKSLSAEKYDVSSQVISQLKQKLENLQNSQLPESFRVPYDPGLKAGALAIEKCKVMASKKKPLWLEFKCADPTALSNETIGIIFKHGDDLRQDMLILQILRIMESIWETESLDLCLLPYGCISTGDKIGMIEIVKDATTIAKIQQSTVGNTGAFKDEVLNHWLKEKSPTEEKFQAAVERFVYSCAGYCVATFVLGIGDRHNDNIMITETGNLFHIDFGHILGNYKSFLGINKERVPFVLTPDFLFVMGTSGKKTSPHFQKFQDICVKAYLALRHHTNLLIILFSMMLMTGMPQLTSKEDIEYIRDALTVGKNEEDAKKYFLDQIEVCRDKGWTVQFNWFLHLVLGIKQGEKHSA

U-87 MG [13] = assay: Antitumor activity against human U-87 MG cells xenografted in BALB/c mouse assessed as tumor growth inhibition at 40 mg/kg/day, ip for 16 days relative to control; format: functional, U-87MG ATCC; conditions: 384 h, time 16 day, read-out: TGI
In short: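 U87-MG xenografts in mice; dosing began once mean tumor volume reached about 100 mm³. Given 40 mg/kg/day intraperitoneally, once daily for 16 days.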

U-87 MG [14] = assay: Antiproliferative activity against human U-87 MG cells assessed as inhibition of cell proliferation incubated for 96 hrs by MTT assay; format: functional, cell-based, U-87MG ATCC

IC50 [1]: 20 nM
Compound: COc1cccc2c1nc(C(F)F)n2-c1nc(N2CCOCC2)nc(N2CCN(C(=S)SCCN3CCCC3)CC2)n1

IC50 [1]: 38 nM
Compound: CCN(CC)CCSC(=S)N1CCN(c2nc(N3CCOCC3)nc(-n3c(C(F)F)nc4c(OC)cccc43)n2)CC1

IC50 [1]: 29 nM
Compound: COc1cccc2c1nc(C(F)F)n2-c1nc(N2CCOCC2)nc(N2CCN(C(=S)SCCN3CCOCC3)CC2)n1

IC50 [1]: 34 nM
Compound: COc1cccc2c1nc(C(F)F)n2-c1nc(N2CCOCC2)cc(N2CCN(C(=S)SCC(=O)NC3CCCC3)CC2)n1

Compound: COc1cccc2c1nc(C(F)F)n2-c1nc(N2CCOCC2)nc(N2CCN(C(=S)SCC(=O)N3CCN(S(C)(=O)=O)CC3)CC2)n1
remaining at 1 h [2]: 68.2%
Activity [3]: Non-Toxic
Activity [4]: Non-Toxic
IC50 [5]: > 50 nM
CLint scaled [6]: 116 mL/min/kg
Activity [7]: Non-Toxic
microsomal CLint [8]: 64 µL/min/mg
IC50 [9]: > 50 nM
IC50 (HCT-116): 830 nM
half-life [10]: 21.5 min
remaining at 1 h [11]: 11.2%
IC50 [12]: 42 nM
inhibition in vivo at 40 mg/kg/day (U-87 MG [13]): 42%
IC50 (U-87 MG [14]): 1250 nM
IC50 [1]: 1.2 nM

IC50 [1]: 1.6 nM
Compound: COc1cccc2c1nc(C(F)F)n2-c1nc(N2CCOCC2)nc(N2CCN(C(=S)SCC(N)=O)CC2)n1

IC50 [1]: 1.6 nM
Compound: COc1cccc2c1nc(C(F)F)n2-c1nc(N2CCOCC2)nc(N2CCN(C(=S)SCC(=O)NC3CCC3)CC2)n1

IC50 [1]: 63 nM
Compound: COc1cccc2c1nc(C(F)F)n2-c1nc(N2CCOCC2)nc(N2CCN(C(=S)SCCN(C)C)CC2)n1

IC50 [1]: 12 nM
Compound: COc1cccc2c1nc(C(F)F)n2-c1nc(N2CCOCC2)cc(N2CCN(C(=S)SCC(=O)NC3CCCCC3)CC2)n1

IC50 [1]: 5.1 nM
Compound: COc1cccc2c1nc(C(F)F)n2-c1nc(N2CCOCC2)nc(N2CCN(C(=S)SCC(=O)NC3CCCCC3)CC2)n1

IC50 [1]: 3.3 nM
Compound: COc1cccc2c1nc(C(F)F)n2-c1nc(N2CCOCC2)cc(N2CCN(C(=S)SCC(=O)NC3CCC3)CC2)n1

IC50 [1]: 81 nM
Compound: COc1cccc2c1nc(C(F)F)n2-c1nc(N2CCOCC2)cc(N2CCN(C(=S)SCCN3CCOCC3)CC2)n1

IC50 [5]: > 50 nM
IC50 [9]: > 50 nM
IC50 (HCT-116): 1530 nM
IC50 [12]: 35 nM
IC50 (U-87 MG [14]): 1220 nM
IC50 [1]: 1.2 nM
Compound: COc1cccc2c1nc(C(F)F)n2-c1nc(N2CCOCC2)cc(N2CCN(C(=S)SCC(=O)N3CCOCC3)CC2)n1

IC50 [1]: 1.3 nM
Compound: CCN(CC)C(=O)CSC(=S)N1CCN(c2cc(N3CCOCC3)nc(-n3c(C(F)F)nc4c(OC)cccc43)n2)CC1

IC50 [1]: 0.9 nM
Compound: COc1cccc2c1nc(C(F)F)n2-c1nc(N2CCOCC2)nc(N2CCN(C(=S)SCC(=O)N3CCCC3)CC2)n1

IC50 [1]: 42 nM
Compound: COc1cccc2c1nc(C(F)F)n2-c1nc(N2CCOCC2)nc(N2CCN(C(=S)SCCN3CCCCC3)CC2)n1

IC50 [1]: 2.8 nM
Compound: COc1cccc2c1nc(C(F)F)n2-c1nc(N2CCOCC2)nc(N2CCN(C(=S)SCC(=O)NC3CCCC3)CC2)n1

IC50 [1]: 2.5 nM
Compound: COc1cccc2c1nc(C(F)F)n2-c1nc(N2CCOCC2)nc(N2CCN(C(=S)SCC(=O)N3CCN(C4CCCC4)CC3)CC2)n1

IC50 [1]: 2.7 nM
Compound: COc1cccc2c1nc(C(F)F)n2-c1nc(N2CCOCC2)cc(N2CCN(C(=S)SCC(=O)NC3CC3)CC2)n1

IC50 (HCT-116): 1110 nM
IC50 (U-87 MG [14]): 600 nM
IC50 [1]: 0.7 nM
Compound: COc1cccc2c1nc(C(F)F)n2-c1nc(N2CCOCC2)nc(N2CCN(C(=S)SCC(=O)N3CCOCC3)CC2)n1

IC50 [1]: 21 nM
Compound: COCCSC(=S)N1CCN(c2nc(N3CCOCC3)nc(-n3c(C(F)F)nc4c(OC)cccc43)n2)CC1

IC50 [1]: 9.1 nM
Compound: COc1cccc2c1nc(C(F)F)n2-c1nc(N2CCOCC2)nc(N2CCN(C(=S)SCCN3CCN(C)CC3)CC2)n1

IC50 (HCT-116): 980 nM
IC50 (U-87 MG [14]): 1670 nM
IC50 [1]: 1.4 nM
Compound: COc1cccc2c1nc(C(F)F)n2-c1nc(N2CCOCC2)nc(N2CCN(C(=S)SCC(=O)N3CCN(C)CC3)CC2)n1

IC50 [1]: 34 nM
Compound: COc1cccc2c1nc(C(F)F)n2-c1nc(N2CCOCC2)cc(N2CCN(C(=S)SCCN(C)C)CC2)n1

IC50 [1]: 2.5 nM
Compound: COc1cccc2c1nc(C(F)F)n2-c1nc(N2CCOCC2)cc(N2CCN(C(=S)SCC(N)=O)CC2)n1

IC50 [1]: 17 nM
Compound: COCCSC(=S)N1CCN(c2cc(N3CCOCC3)nc(-n3c(C(F)F)nc4c(OC)cccc43)n2)CC1

IC50 (HCT-116): 2780 nM
IC50 (U-87 MG [14]): 1100 nM
IC50 [1]: 0.8 nM
Compound: COc1cccc2c1nc(C(F)F)n2-c1nc(N2CCOCC2)nc(N2CCN(C(=S)SCC(=O)N(C)C)CC2)n1

IC50 [1]: 1.4 nM
Compound: COc1cccc2c1nc(C(F)F)n2-c1nc(N2CCOCC2)nc(N2CCN(C(=S)SCC(=O)NC3CC3)CC2)n1

IC50 (HCT-116): 1230 nM
IC50 (U-87 MG [14]): 1990 nM
IC50 [1]: 1.4 nM
Compound: COc1cccc2c1nc(C(F)F)n2-c1nc(N2CCOCC2)cc(N2CCN(C(=S)SCC(=O)N3CCCC3)CC2)n1

IC50 [5]: > 50 nM
IC50 [9]: > 50 nM
IC50 (HCT-116): 2200 nM
IC50 [12]: 33 nM
IC50 (U-87 MG [14]): 2040 nM
IC50 [1]: 1.8 nM
Compound: COc1cccc2c1nc(C(F)F)n2-c1nc(N2CCOCC2)cc(N2CCN(C(=S)SCC(=O)N(C)C)CC2)n1

IC50 [1]: 1.1 nM
Compound: CCN(CC)C(=O)CSC(=S)N1CCN(c2nc(N3CCOCC3)nc(-n3c(C(F)F)nc4c(OC)cccc43)n2)CC1

IC50 [1]: 120 nM
Compound: COc1cccc2c1nc(C(F)F)n2-c1nc(N2CCOCC2)cc(N2CCN(C(=S)SCCN3CCN(C)CC3)CC2)n1

Compound: FC(F)c1nc2ccccc2n1-c1nc(N2CCOCC2)nc(N2CCOCC2)n1 [ZSTK-474]
remaining at 1 h [2]: 100%
Activity [3]: Non-Toxic
Activity [4]: Non-Toxic
CLint scaled [6]: 97 mL/min/kg
Activity [7]: Non-Toxic
microsomal CLint [8]: 54 µL/min/mg
IC50 (HCT-116): 710 nM
half-life [10]: 25.7 min
remaining at 1 h [11]: 19.6%
inhibition in vivo at 40 mg/kg/day (U-87 MG [13]): 72%
IC50 (U-87 MG [14]): 130 nM
